Assay results taken from ChEMBL document CHEMBL1821634, “Design and synthesis of (+)-discodermolide-paclitaxel hybrids leading to enhanced biological activity” (J Med Chem, 2011).
pIC50: −log10 of the molar value. Activity calls are given as the source filed them. The rule behind the calls is not given here.

Assays:
A549 = assay: Antiproliferative activity against human A549 cells after 72 hrs by SRB method; type: functional, cell-based; conditions: A549, 72 h
Outline: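 Cells kept in RPMI with 10% FBS; 800 A549 cells seeded per well, drugs added at increasing concentrations 18 h after plating. Incubated 72 h at 37 °C, then fixed and stained with SRB. IC50 taken as concentration inhibiting growth by 50%.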

MCF7 = assay: Antiproliferative activity against human MCF7 cells after 96 hrs by SRB method; type: functional, cell-based; conditions: MCF7, 96 h
Outline: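 MCF-7 cells grown in RPMI plus 10% fetal bovine serum, seeded at 2000 per well. Increasing drug concentrations added 18 h post-plating. Incubation for 96 h at 37 °C, with the later fixation allowing for growth rate, then SRB staining. IC50 is the concentration giving 50% growth inhibition.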

Bos taurus = organism: Bos taurus; assay: Induction of bovine brain tubulin polymerization at 3 uM after 30 mins by SDS-PAGE
Outline: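 Tubulin (2.5 μM) in 0.1 M MES, 1 mM EGTA, 1 mM MgCl₂ with 2 mM GTP, incubated with drug at 3 μM for 30 min at 37 °C. Polymer pelleted at 120000g, 37 °C, 1 h. Pellet dissolved in SDS sample buffer and analysed by SDS-PAGE.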

Compound	pIC50 (A549)	pIC50 (MCF7)	Activity (Bos taurus)
CC(=O)O[C@H]1C(=O)[C@@]2(C)[C@H]([C@H](OC(=O)c3ccccc3)[C@]3(O)C[C@H](OC(=O)[C@H](O)[C@@H](NC(=O)c4ccccc4)c4ccccc4)C(C)=C1C3(C)C)[C@]1(OC(C)=O)CO[C@@H]1C[C@@H]2O [PACLITAXEL]	8.50	9.04	
C=C/C=C\[C@H](C)[C@H](OC(=O)NCCCNC(=O)c1ccc(C2(C(F)(F)F)N=N2)cc1)[C@@H](C)[C@H](O)[C@@H](C)C/C(C)=C\[C@H](C)[C@@H](O)[C@@H](C)/C=C\[C@@H](O)C[C@@H]1OC(=O)[C@H](C)[C@@H](O)[C@H]1C	8.58	8.72	Active
C=C/C=C\[C@H](C)[C@H](OC(N)=O)[C@@H](C)[C@H](O)[C@@H](C)C/C(C)=C\[C@H](C)[C@@H](O)[C@@H](C)/C=C\[C@@H](O)C[C@@H]1OC(=O)[C@H](C)[C@@H](O)[C@H]1C [DISERMOLIDE]	8.03	8.10	Active

Now from value to molecule:

pIC50 (A549)	pIC50 (MCF7)	Activity (Bos taurus)	Compound
8.98	8.78	Active	C=C/C=C\[C@H](C)[C@H](OC(=O)NCCCNC(=O)c1cccc(N=[N+]=[N-])c1)[C@@H](C)[C@H](O)[C@@H](C)C/C(C)=C\[C@H](C)[C@@H](O)[C@@H](C)/C=C\[C@@H](O)C[C@@H]1OC(=O)[C@H](C)[C@@H](O)[C@H]1C
8.42	8.57	Active	C=C/C=C\[C@H](C)[C@H](OC(=O)NCCCCNC(=O)c1ccc(N=[N+]=[N-])cc1)[C@@H](C)[C@H](O)[C@@H](C)C/C(C)=C\[C@H](C)[C@@H](O)[C@@H](C)/C=C\[C@@H](O)C[C@@H]1OC(=O)[C@H](C)[C@@H](O)[C@H]1C
8.25	8.44	Active	C=C/C=C\[C@H](C)[C@H](OC(=O)NCCNC(=O)c1ccc(N=[N+]=[N-])cc1)[C@@H](C)[C@H](O)[C@@H](C)C/C(C)=C\[C@H](C)[C@@H](O)[C@@H](C)/C=C\[C@@H](O)C[C@@H]1OC(=O)[C@H](C)[C@@H](O)[C@H]1C
8.92	8.72	Active	C=C/C=C\[C@H](C)[C@H](OC(=O)NCCCNC(=O)c1ccc(N=[N+]=[N-])cc1)[C@@H](C)[C@H](O)[C@@H](C)C/C(C)=C\[C@H](C)[C@@H](O)[C@@H](C)/C=C\[C@@H](O)C[C@@H]1OC(=O)[C@H](C)[C@@H](O)[C@H]1C
